Starred links: 1 amine or outer side, 2 acyl side, 3 side chain; linkers in the order of their positions; H or OH if unused. Non-standard residues stand in square brackets, D forms with d. Residues, ends and D or L forms follow the SMILES beside them. X1 = NCCCC(CC(=O)[*:2])N[*:1]; Nlys = NCCCCNCC(=O)O
Key:
[1] = Half-life of the conjugate when treated with 25% murine serum for enzymatic stability; No degradation observed within the period of time indicated; type: ADME; conditions: mouse
Summary of the method: (§1)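 Conjugates at 20 μM in 10% FBS RPMI 1640 medium or 25% mouse serum (Hepes-stabilised, diluted in PBS, pH 7.1–7.4), incubated at 37 °C. Sampled to 168 h (FBS) or 48 h (serum); proteins precipitated with 10% DCA, PNA 6mer internal standard added. Analysed by C3 RP-HPLC at 60 °C; t1/2 from normalised full-length peak area versus time.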

[2] = Half-life of the conjugate when treated with 10% foetal bovine serum for enzymatic stability; type: ADME, Bos taurus; conditions: cattle; summary of the method: as §1
[3] = system: CD40 mRNA; assay: […] CD40 expression in BCL1 cells treated with 10 uM peptide nucleic acid (PNA)conjugate; n=3; type: functional, cell-based; conditions: Mus musculus
Summary of the method: (§2)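 Mouse BCL1 cells in DMEM with 10% FBS, given conjugate at 1, 3 or 10 μM by free uptake (no transfection agent) for 3 days. Cells trypsinised and stained 1 h with FITC anti-CD40 (HM40-3) or isotype control, then surface CD40 read by flow cytometry. Results are % untreated control, mean ± SD, n = 3.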

[4] = system: CD40 mRNA; assay: […] CD40 expression in BCL1 cells treated with 1 uM peptide nucleic acid (PNA)conjugate; n=3; type: functional, cell-based; conditions: Mus musculus; summary of the method: as §2
[5] = system: CD40 mRNA; assay: […] CD40 expression in BCL1 cells treated with 3 uM peptide nucleic acid (PNA)conjugate; n=3; type: functional, cell-based; conditions: Mus musculus; summary of the method: as §2
[6] = system: BCL1; assay: Inhibitory concentration against BCL1 cell proliferation in WST-1 assay; Range 10-20; type: functional, Mus musculus
Summary of the method: (§3)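 BCL1 cells, 2000 per well, grown in DMEM with 10% FBS at 37 °C and 5% CO2. Exposed to conjugate for 3 days, then viable cells read by WST-1 absorbance at 450 nm. Value is the concentration at which absorbance fell below 50% of untreated control; triplicates.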

[7] = Average tissue concentration of conjugate at a dose of 3 mg/Kg in BALB/c mice skeletal muscle when given s.c. measured after 24 h; n=3; type: ADME, tissue-based; conditions: mouse, in vivo, sc
[8] = system: BCL1; assay: Inhibitory concentration against BCL1 cell proliferation in WST-1 assay; type: functional, Mus musculus; summary of the method: as §3
[9] = Average tissue concentration of conjugate at a dose of 3 mg/Kg in BALB/c mice heart when given i.v. measured after 24 h; n=3; type: ADME, tissue-based; conditions: mouse, in vivo, iv
[10] = Average tissue concentration of conjugate at a dose of 3 mg/Kg in BALB/c mice testes when given i.v. measured after 24 h; n=3; type: ADME, tissue-based, Testis; conditions: mouse, in vivo, iv
[11] = Average tissue concentration of conjugate at a dose of 3 mg/Kg in BALB/c mice large intestine when given i.v. measured after 24 h; n=3; type: ADME, tissue-based; conditions: mouse, in vivo, iv
[12] = Average tissue concentration of conjugate at a dose of 3 mg/Kg in BALB/c mice pancreas when given s.c. measured after 24 h; n=3; type: ADME; conditions: mouse, in vivo, sc
[13] = Average tissue concentration of conjugate at a dose of 3 mg/Kg in BALB/c mice MLN when given s.c. measured after 24 h; n=3; type: ADME; conditions: mouse, in vivo, sc
[14] = Average tissue concentration of conjugate at a dose of 3 mg/Kg in BALB/c mice large intestine when given s.c. measured after 24 h; n=3; type: ADME, tissue-based; conditions: mouse, in vivo, sc
[15] = Average tissue concentration of conjugate at a dose of 3 mg/Kg in BALB/c mice lungs when given s.c. measured after 24 h; n=3; type: ADME; conditions: mouse, in vivo, sc
[16] = Average tissue concentration of conjugate at a dose of 3 mg/Kg in BALB/c mice injection site when given s.c. measured after 24 h; n=3; type: ADME; conditions: mouse, in vivo, sc
[17] = Average tissue concentration of conjugate at a dose of 3 mg/Kg in BALB/c mice testes when given s.c. measured after 24 h; n=3; type: ADME, tissue-based, Testis; conditions: mouse, in vivo, sc
[18] = Average tissue concentration of conjugate at a dose of 3 mg/Kg in BALB/c mice heart when given s.c. measured after 24 h; n=3; type: ADME, tissue-based; conditions: mouse, in vivo, sc
[19] = Average tissue concentration of conjugate at a dose of 3 mg/Kg in BALB/c mice skin when given s.c. measured after 24 h; n=3; type: ADME; conditions: mouse, in vivo, sc
[20] = Average tissue concentration of conjugate at a dose of 3 mg/Kg in BALB/c mice spleen when given i.v. measured after 24 h; n=3; type: ADME, tissue-based; conditions: mouse, in vivo, iv
[21] = Average tissue concentration of conjugate at a dose of 3 mg/Kg in BALB/c mice liver when given s.c. measured after 24 h; n=3; type: ADME, tissue-based; conditions: mouse, in vivo, sc
[22] = Average tissue concentration of conjugate at a dose of 3 mg/Kg in BALB/c mice skin when given i.v. measured after 24 h; n=3; type: ADME; conditions: mouse, in vivo, iv
[23] = Average tissue concentration of conjugate at a dose of 3 mg/Kg in BALB/c mice spleen when given s.c. measured after 24 h; n=3; type: ADME, tissue-based; conditions: mouse, in vivo, sc
[24] = Average tissue concentration of conjugate at a dose of 3 mg/Kg in BALB/c mice pancreas when given i.v. measured after 24 h; n=3; type: ADME; conditions: mouse, in vivo, iv
[25] = Half-life of the conjugate when treated with 10% foetal bovine serum for enzymatic stability; No degradation observed within the period of time indicated; type: ADME, Bos taurus; conditions: cattle; summary of the method: as §1
[26] = Average tissue concentration of conjugate at a dose of 3 mg/Kg in BALB/c mice small intestine when given i.v. measured after 24 h; n=3; type: ADME, tissue-based; conditions: mouse, in vivo, iv
[27] = Average tissue concentration of conjugate at a dose of 3 mg/Kg in BALB/c mice lungs when given i.v. measured after 24 h; n=3; type: ADME; conditions: mouse, in vivo, iv
[28] = Average tissue concentration of conjugate at a dose of 3 mg/Kg in BALB/c mice liver when given i.v. measured after 24 h; n=3; type: ADME, tissue-based; conditions: mouse, in vivo, iv
[29] = Half-life of the conjugate when treated with 25% murine serum for enzymatic stability; type: ADME; conditions: mouse; summary of the method: as §1
[30] = Average tissue concentration of conjugate at a dose of 3 mg/Kg in BALB/c mice MLN when given i.v. measured after 24 h; n=3; type: ADME; conditions: mouse, in vivo, iv
[31] = Average tissue concentration of conjugate at a dose of 3 mg/Kg in BALB/c mice kidney when given s.c. measured after 24 h; n=3; type: ADME; conditions: mouse, in vivo, sc
[32] = Average tissue concentration of conjugate at a dose of 3 mg/Kg in BALB/c mice small intestine when given s.c. measured after 24 h; n=3; type: ADME, tissue-based; conditions: mouse, in vivo, sc
[33] = Average tissue concentration of conjugate at a dose of 3 mg/Kg in BALB/c mice kidney when given i.v. measured after 24 h; n=3; type: ADME; conditions: mouse, in vivo, iv
[34] = Average tissue concentration of conjugate at a dose of 3 mg/Kg in BALB/c mice skeletal muscle when given i.v. measured after 24 h; n=3; type: ADME, tissue-based; conditions: mouse, in vivo, iv
[35] = system: BCL1; assay: Inhibitory concentration against BCL1 cell proliferation in WST-1 assay; Range 5-10; type: functional, Mus musculus; summary of the method: as §3
[36] = Half-life of the conjugate when treated with 25% murine serum for enzymatic stability; Range 2-3 h; type: ADME; conditions: mouse; summary of the method: as §1
[37] = Half-life of the conjugate when treated with 25% murine serum for enzymatic stability; No data available; type: ADME; conditions: mouse; summary of the method: as §1

SMILES: NCCCC[C@@H](C=O)NC(=O)[C@@H](CCCCN)NC(=O)[C@@H](CCCCN)NC(=O)[C@@H](CCCCN)NC(=O)[C@@H](CCCCN)NC(=O)[C@@H](CCCCN)NC(=O)[C@@H](CCCCN)NC(=O)[C@@H](CCCCN)NC(=O)[C@H](N)CCCCN
- half-life [1]: > 48 h
- half-life [2]: > 168 h
- UTC [3]: 54%
- UTC [4]: 97%
- UTC [5]: 81%
- IC50 [6]: 20 µM

SMILES: NCCCC[C@@H](C=O)NC(=O)[C@H](CCCCN)NC(=O)[C@H](CCCCN)NC(=O)[C@H](CCCCN)NC(=O)[C@H](CCCCN)NC(=O)[C@H](CCCCN)NC(=O)[C@H](CCCCN)NC(=O)[C@H](CCCCN)NC(=O)[C@@H](N)CCCCN
- Biodistribution [7]: 0.2 ug equiv/g
- IC50 for cell proliferation [8]: 20 µM
- Biodistribution [9]: 0.18 ug equiv/g
- Biodistribution [10]: 0.38 ug equiv/g
- Biodistribution [11]: 2.07 ug equiv/g
- Biodistribution [12]: 0.2 ug equiv/g
- Biodistribution [13]: 0.76 ug equiv/g
- Biodistribution [14]: 0.31 ug equiv/g
- Biodistribution [15]: 0.1 ug equiv/g
- Biodistribution [16]: 20 ug equiv/g
- Biodistribution [17]: 0.23 ug equiv/g
- UTC [3]: 39% [middle of 7 runs]
- Biodistribution [18]: 0.07 ug equiv/g
- Biodistribution [19]: 0.75 ug equiv/g
- Biodistribution [20]: 3.68 ug equiv/g
- Biodistribution [21]: 5.44 ug equiv/g
- Biodistribution [22]: 1.25 ug equiv/g
- Biodistribution [23]: 1.51 ug equiv/g
- UTC [4]: 88% [middle of 7 runs]
- Biodistribution [24]: 0.6 ug equiv/g
- half-life [25]: > 168 h
- Biodistribution [26]: 1.31 ug equiv/g
- Biodistribution [27]: 0.22 ug equiv/g
- Biodistribution [28]: 11.47 ug equiv/g
- half-life [29]: 6.7 h
- Biodistribution [30]: 1.94 ug equiv/g
- Biodistribution [31]: 11.55 ug equiv/g
- Biodistribution [32]: 0.26 ug equiv/g
- Biodistribution [33]: 12.74 ug equiv/g
- Biodistribution [34]: 0.29 ug equiv/g

SMILES: NCCCC[C@@H](C=O)NC(=O)CC(CCCN)NC(=O)CC(CCCN)NC(=O)CC(CCCN)NC(=O)CC(CCCN)NC(=O)CC(CCCN)NC(=O)CC(CCCN)NC(=O)CC(CCCN)NC(=O)CC(N)CCCN (stereo partly specified)
- Cell viability [35]: 10 µM
- half-life [2]: > 168 h
- UTC [3]: 66%
- UTC [4]: 94%
- half-life [29]: > 48 h
- UTC [5]: 81%

SMILES: NCCCC[C@@H](C=O)NC(=O)[C@H](CCCCN)NC(=O)[C@H](CCCCN)NC(=O)[C@H](CCCN=C(N)N)NC(=O)[C@H](CCCCN)NC(=O)[C@H](CCCCN)NC(=O)[C@H](CCCN=C(N)N)NC(=O)[C@H](CCCCN)NC(=O)[C@@H](N)CCCCN (H-KKRKKRKKK-aldehyde)
- half-life [36]: 3 h
- half-life [2]: 90 h
- UTC [3]: 43%
- UTC [4]: 90%
- UTC [5]: 76%
- IC50 [6]: 20 µM

SMILES: NCCCC[C@@H](C=O)NC(=O)[C@H](CCCCN)NC(=O)[C@H](CCCCN)NC(=O)CC(CCCN)NC(=O)[C@H](CCCCN)NC(=O)[C@H](CCCCN)NC(=O)CC(CCCN)NC(=O)[C@H](CCCCN)NC(=O)[C@@H](N)CCCCN (stereo partly specified) (H-KK[X1]KK[X1]KKK-aldehyde)
- T1/2 [37]: No data available
- Cell viability [35]: 10 µM
- half-life [2]: > 168 h
- UTC [3]: 61%
- UTC [4]: 98%
- UTC [5]: 82%

SMILES: NCCCC[C@H](NC(=O)CN(CCCCN)C(=O)[C@H](CCCCN)NC(=O)CN(CCCCN)C(=O)[C@H](CCCCN)NC(=O)CN(CCCCN)C(=O)[C@H](CCCCN)NC(=O)CN(CCCCN)C(=O)[C@@H](N)CCCCN)C(=O)O (H-K[Nlys]K[Nlys]K[Nlys]K[Nlys]K-OH)
- T1/2 [37]: No data available
- half-life [2]: > 168 h
- UTC [3]: 70%
- UTC [4]: 111%
- UTC [5]: 96%
- IC50 [6]: 20 µM

SMILES: N=C(N)NCCC[C@H](NC(=O)[C@H](CCCNC(=N)N)NC(=O)[C@H](CCCNC(=N)N)NC(=O)[C@H](CCCNC(=N)N)NC(=O)[C@H](CCCNC(=N)N)NC(=O)[C@H](CCCNC(=N)N)NC(=O)[C@H](CCCNC(=N)N)NC(=O)[C@@H](N)CCCNC(=N)N)C(=O)N[C@H](C=O)CCCCN (H-RRRRRRRRK-aldehyde)
- IC50 for cell proliferation [8]: >20 µM
- half-life [36]: 3 h
- half-life [2]: 20 h
- UTC [3]: 60%
- UTC [4]: 102%
- UTC [5]: 81%

— ChEMBL document CHEMBL1141128, “Structure-activity relationship study on a simple cationic peptide motif for cellular delivery of antisense peptide nucleic acid” (J Med Chem, 2005)
